MPTP inh – mitochondrial permeability transition pore inhibitors, primary screen, biochemical, isolated mouse mitochondria, absorbance. Ca2+ swelling absorbance, 30 min. inhibition, % at 10 µM. 360,000 tested, 1.4% active;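 active = inhibition of 50% or more, scaled per plate between neutral and stimulator controls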;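 note: 0% = DMSO wells given calcium and 100% = 1 mM EGTA wells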
SENP1 inh – human SENP1 catalytic domain inhibitors, primary screen, biochemical, FRET, uHTS; Sentrin-specific protease 1 (Homo sapiens), Q9P0U3; recombinant SENP1 catalytic domain, CyPet-SUMO1-YPet FRET cleavage; inhibition, % at 10 µM; 360,000 tested, 0.21% active; AID 624204, 2012;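 active = inhibition at least 30% at 10 µM, raw YFP signal under a set limit, fluorescence ratio 0.5 to 1.5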;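 note: 0% = enzyme with DMSO and 100% = no enzyme wells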
Target sequence (Q9P0U3 419-644 limits assumed): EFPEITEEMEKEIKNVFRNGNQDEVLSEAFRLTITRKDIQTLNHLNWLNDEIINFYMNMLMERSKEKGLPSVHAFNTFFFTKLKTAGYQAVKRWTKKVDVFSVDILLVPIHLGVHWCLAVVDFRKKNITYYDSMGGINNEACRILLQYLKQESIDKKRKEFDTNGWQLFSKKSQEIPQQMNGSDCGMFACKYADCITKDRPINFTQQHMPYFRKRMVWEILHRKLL
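Test system: recombinant human SENP1 catalytic domain, His6-tagged / Medium: pH 8 Tris buffer with EDTA, NaCl, BME, BSA, NP40, catalase / Also added: SUMO1 FRET substrate flanked by Cypet and Ypet, 25 nM / Times: 50 min reaction at room temperature / Signal: FRET, CFP and YFP emission / Control set: no-enzyme low control and enzyme-plus-DMSO high control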
EBI2 block – EBI2 receptor antagonists, beta-arrestin recruitment, primary screen, cell-based, luminescence, 7a,25-OHC stimulation, uHTS. G-protein coupled receptor 183 (Homo sapiens), P32249. 7a,25-OHC stimulated. inhibition, % at 5 µM. 360,000 tested, 0.81% active. AID 651636, 2012; in the data active = inhibition above about 38%;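 note: enzyme fragment complementation signal reports receptor beta-arrestin coupling in cells; 0% = agonist plus DMSO wells and 100% = wells without agonist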
Target sequence (P32249 whole entry, looked up, the tested form may be a part): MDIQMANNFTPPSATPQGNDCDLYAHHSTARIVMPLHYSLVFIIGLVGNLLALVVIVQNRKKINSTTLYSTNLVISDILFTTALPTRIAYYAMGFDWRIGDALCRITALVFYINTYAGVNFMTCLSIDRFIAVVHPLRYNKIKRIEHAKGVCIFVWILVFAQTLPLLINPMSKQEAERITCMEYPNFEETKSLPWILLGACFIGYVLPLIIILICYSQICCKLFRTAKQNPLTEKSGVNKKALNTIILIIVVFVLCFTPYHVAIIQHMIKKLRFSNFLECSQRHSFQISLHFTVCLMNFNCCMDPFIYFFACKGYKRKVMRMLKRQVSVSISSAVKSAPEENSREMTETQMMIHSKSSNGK
NR3A LBD binder – binders of NR3A ligand-binding domain, primary screen, biophysical, differential scanning fluorimetry, uHTS; Glutamate receptor ionotropic, NMDA 3A (GRIN3A) ligand-binding domain; NR3A LBD differential scanning fluorimetry, Tm shift; 0% = protein alone, 100% = glycine-bound protein; Tm shift relative to glycine control, % at 25 µM; 340,000 tested, 2.5% active;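 active = melting temperature shift of at least 10% of the positive control shift, at one fixed dose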
* marks the source's active call; other numbers are inactive results. In the library only some 4.4% were active in any assay of this set; here they are far more common.

How did Oc1c(C(Nc2ccccn2)c2cccnc2)cc(Cl)c2cccnc12 (stereo unspecified) do in these assays?
MPTP inh: 0; SENP1 inh: 0; EBI2 block: 50*; NR3A LBD binder: -5

How did CCOc1ccc(NC(=O)CN(C)c2ccc(S(=O)(=O)N(C(C)C)C(C)C)cn2)cc1OCC do in these assays?
MPTP inh: -2; SENP1 inh: 0; EBI2 block: -10; NR3A LBD binder: 17*

What do the screens show for `Cn1c(SCC(=O)Nc2ccccc2F)nnc1C1CCCCC1`?
MPTP inh: -1; SENP1 inh: -2; EBI2 block: -13; NR3A LBD binder: 1

How did CCCCOC(=O)C1CN(c2ccccc2)N=C1C(C)=O (stereo unspecified) do in these assays?
MPTP inh: 0; SENP1 inh: -29; EBI2 block: 4; NR3A LBD binder: 0

What do the screens show for `NS(=O)(=O)c1ccc(Nc2ccc3cc(S(=O)(=O)N4CCCCC4)ccc3n2)cc1`?
MPTP inh: -1; SENP1 inh: -1; EBI2 block: 1; NR3A LBD binder: 37*

What do the screens show for `Cc1cc(C)cc(N(CC(=O)Nc2ccc(-c3nc4ccc(C)cc4s3)cc2)S(C)(=O)=O)c1`?
MPTP inh: 11; SENP1 inh: -70; EBI2 block: -9; NR3A LBD binder: 26*

How did COc1ccccc1N1CCN(Cc2ccc(O)c3ncccc23)CC1 do in these assays?
MPTP inh: -1; SENP1 inh: -4; EBI2 block: 73*; NR3A LBD binder: 1

Results for O=C(O)/C=C/c1ccc(Oc2ncccn2)cc1 ?
MPTP inh: 0; SENP1 inh: 1; EBI2 block: -8; NR3A LBD binder: 1

How did O=C(O)c1cc(O)c2c(c1)[C@@H]([C@H]1c3cc(C(=O)O)cc(O)c3C(=O)c3c(O[C@@H]4O[C@H](CO)[C@@H](O)[C@H](O)[C@H]4O)cccc31)c1cccc(OC3O[C@H](CO)[C@@H](O)[C@H](O)[C@H]3O)c1C2=O (stereo partly specified) do in these assays?
MPTP inh: 2; SENP1 inh: 16; EBI2 block: -15; NR3A LBD binder: 7

Results for Cc1sc(NC(=S)NC(=O)c2ccc(C(C)(C)C)cc2)c(C#N)c1C ?
MPTP inh: 29; SENP1 inh: 0; EBI2 block: 22; NR3A LBD binder: -8

Results for Cc1nc2sc(C(c3cccc(F)c3)N3CCC(O)CC3)c(O)n2n1 (stereo unspecified) ?
MPTP inh: -3; SENP1 inh: 2; EBI2 block: -10; NR3A LBD binder: 10*

What do the screens show for `O=C1CC(c2ccco2)CC(O)=C1C=Nc1cc(Cl)ccc1O` (stereo unspecified)?
MPTP inh: 2; SENP1 inh: 37*; EBI2 block: 4; NR3A LBD binder: 2

What do the screens show for `Cc1noc2ncnc(Sc3ccc(Cl)cc3)c12`?
MPTP inh: -1; SENP1 inh: 2; EBI2 block: 30; NR3A LBD binder: 10*

How did Cc1ccc(C(=O)Cn2c(NCCO)nc3ccccc32)cc1 do in these assays?
MPTP inh: 1; SENP1 inh: 2; EBI2 block: -1; NR3A LBD binder: -1

How did C/C(=N\NC(=S)NCCc1ccccc1)c1ccc(O)cc1O do in these assays?
MPTP inh: 2; SENP1 inh: -14; EBI2 block: 6; NR3A LBD binder: 17*

What do the screens show for `O=C(NCc1ccc2c(c1)OCO2)C1CCN(S(=O)(=O)c2cccs2)CC1`?
MPTP inh: 1; SENP1 inh: 0; EBI2 block: 10; NR3A LBD binder: -1

What do the screens show for `COc1cccc(CNC(=O)C2CCC(CNS(=O)(=O)c3cccc4cccnc34)CC2)c1` (stereo unspecified)?
MPTP inh: 0; SENP1 inh: 1; EBI2 block: 4; NR3A LBD binder: 1

What do the screens show for `NNC(=O)c1ccc(CSc2cccc3cccnc23)cc1`?
MPTP inh: 0; SENP1 inh: 0; EBI2 block: 4; NR3A LBD binder: -1

Results for O=C(COc1ccccc1Br)NCCC1=CCCCC1 ?
MPTP inh: 0; SENP1 inh: 0; EBI2 block: 16; NR3A LBD binder: 3

What do the screens show for `CCOC(=O)Cn1cnc2scc(-c3ccccc3)c2c1=O`?
MPTP inh: 0; SENP1 inh: -1; EBI2 block: 4; NR3A LBD binder: -2

How did Cc1cc(C)nc(SCC(=O)n2c3c(c4ccccc42)CCCC3)n1 do in these assays?
MPTP inh: 1; SENP1 inh: -2; EBI2 block: 6; NR3A LBD binder: 13*

What do the screens show for `CC1(C)Oc2ccc3ccc(=O)oc3c2[C@@H](O)[C@@H]1O`?
MPTP inh: -1; SENP1 inh: 3; EBI2 block: -2; NR3A LBD binder: 1

Results for COc1cc(C=C2C(=O)OC(C)(C)OC2=O)cc(Cl)c1OCC(=O)Nc1ccccc1 ?
MPTP inh: -1; SENP1 inh: 0; EBI2 block: -5; NR3A LBD binder: 0

Results for COc1ccc(S(=O)(=O)NCCS(=O)(=O)N2CCN(c3ccccc3)CC2)cc1 ?
MPTP inh: 0; SENP1 inh: 3; EBI2 block: -7; NR3A LBD binder: 19*

How did O=c1[nH]c(/C=C2\C=Nc3ccccc32)c(O)n1Cc1ccccc1F do in these assays?
MPTP inh: 2; SENP1 inh: -39; EBI2 block: 13; NR3A LBD binder: 10*

What do the screens show for `Cc1ccc(S(=O)(=O)N2CCOCC2)cc1NC(=O)c1cccc(S(=O)(=O)N2CCCC2)c1`?
MPTP inh: -4; SENP1 inh: 1; EBI2 block: 0; NR3A LBD binder: 0

Results for O=S(=O)(c1ccc(F)cc1F)N1CCN(CCO)CC1 ?
MPTP inh: 2; SENP1 inh: 1; EBI2 block: -6; NR3A LBD binder: 13*

How did CC(C)c1ccc(OCC(=O)N(Cc2ccco2)C2CCS(=O)(=O)C2)cc1 (stereo unspecified) do in these assays?
MPTP inh: 0; SENP1 inh: 2; EBI2 block: -8; NR3A LBD binder: 1

Results for O=C(Nc1ccc(C(F)(F)F)cc1)c1cc(S(=O)(=O)NCC2COc3ccccc3O2)ccc1F (stereo unspecified) ?
MPTP inh: 37; SENP1 inh: 0; EBI2 block: 14; NR3A LBD binder: 32*

Results for O=C(Oc1ccc(Cl)c2cccnc12)c1ccco1 ?
MPTP inh: -3; SENP1 inh: 3; EBI2 block: 58*; NR3A LBD binder: 0

What do the screens show for `Cc1cc(=O)n2[nH]c(SCc3c(F)cccc3Cl)nc2n1`?
MPTP inh: 2; SENP1 inh: 0; EBI2 block: -1; NR3A LBD binder: 1

How did COc1ccc(C(=O)Nc2ccc(NC(=O)c3ccccc3)cc2)cc1S(=O)(=O)N1CCOCC1 do in these assays?
MPTP inh: 0; SENP1 inh: 0; EBI2 block: -8; NR3A LBD binder: 32*

Results for O=C(Nc1ccc(-c2nc3ccccc3[nH]2)cc1)c1ccc(N2C(=O)CCC2=O)cc1 ?
MPTP inh: 0; SENP1 inh: -13; EBI2 block: 2; NR3A LBD binder: 24*

What do the screens show for `O=C(N/N=C/c1cc(Br)c(O)c(Br)c1O)c1ccc2c(c1)OCCO2`?
MPTP inh: -2; SENP1 inh: -22; EBI2 block: -1; NR3A LBD binder: 3
